Data from ChEMBL document CHEMBL5696442, “Discovery of type II inhibitors of TGFβ-activated kinase 1 (TAK1) and mitogen-activated protein kinase kinase kinase kinase 2 (MAP4K2)” (J Med Chem, 2015).
Activity calls are given as the source filed them. The calls are words filed in the database; no cut-off is given here.

How the values were obtained:
[1] = molecular target: Mitogen-activated protein kinase 10 (Homo sapiens, UniProt P53779); experiment: Inhibition of JNK3 Lys2 labeling site in human Huh-7 cells at 1 uM by KiNativ Profiling analysis relative to control; format: cell-based
[2] = molecular target: T1, Dual specificity mitogen-activated protein kinase kinase 4 (Homo sapiens) (UniProt P45985); experiment: Inhibition of MAP2K4 ACT labeling site in human Huh-7 cell lysate at 1 uM by KiNativ Profiling analysis relative to control; format: subcellular
T1 sequence (whole entry): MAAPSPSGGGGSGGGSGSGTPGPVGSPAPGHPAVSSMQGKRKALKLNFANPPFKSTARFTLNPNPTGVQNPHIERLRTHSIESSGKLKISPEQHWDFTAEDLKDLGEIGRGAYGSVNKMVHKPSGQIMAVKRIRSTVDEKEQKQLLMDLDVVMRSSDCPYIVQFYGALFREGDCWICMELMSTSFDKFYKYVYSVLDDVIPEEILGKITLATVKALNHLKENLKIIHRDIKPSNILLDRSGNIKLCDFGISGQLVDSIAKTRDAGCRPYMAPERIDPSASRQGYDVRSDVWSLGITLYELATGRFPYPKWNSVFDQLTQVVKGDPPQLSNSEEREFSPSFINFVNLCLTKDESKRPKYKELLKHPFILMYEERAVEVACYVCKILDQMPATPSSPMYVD

[3] = molecular target: Serine/threonine-protein kinase DCLK1 (Homo sapiens) (UniProt O15075); experiment: Inhibition of DCAMKL1 (unknown origin) at 10 uM by Ambit Kinomescan binding assay
[4] = molecular target: Peripheral plasma membrane protein CASK (Homo sapiens) (UniProt O14936); experiment: Inhibition of CASK Lys1 labeling site in human A-375 cells at 0.5 uM by KiNativ Profiling analysis relative to control
[5] = molecular target: ALK tyrosine kinase receptor (Homo sapiens) (UniProt Q9UM73); experiment: Inhibition of ALK (unknown origin) at 10 uM by Ambit Kinomescan binding assay relative to control; values are per cent of control
[6] = Inhibition of MLK1/4 K2 labeling site in human Huh-7 cells at 10 uM by KiNativ Profiling analysis relative to control; conditions: condition cancer
[7] = molecular target: MAP/microtubule affinity-regulating kinase 4 (Homo sapiens) (UniProt Q96L34); experiment: Inhibition of MARK4 (unknown origin) at 10 uM by Ambit Kinomescan binding assay
[8] = molecular target: T2, Phosphorylase b kinase gamma catalytic chain, liver/testis isoform (Homo sapiens) (UniProt P15735); experiment: Inhibition of PHKG2 (unknown origin) at 10 uM by Ambit Kinomescan binding assay
T2 sequence (whole entry): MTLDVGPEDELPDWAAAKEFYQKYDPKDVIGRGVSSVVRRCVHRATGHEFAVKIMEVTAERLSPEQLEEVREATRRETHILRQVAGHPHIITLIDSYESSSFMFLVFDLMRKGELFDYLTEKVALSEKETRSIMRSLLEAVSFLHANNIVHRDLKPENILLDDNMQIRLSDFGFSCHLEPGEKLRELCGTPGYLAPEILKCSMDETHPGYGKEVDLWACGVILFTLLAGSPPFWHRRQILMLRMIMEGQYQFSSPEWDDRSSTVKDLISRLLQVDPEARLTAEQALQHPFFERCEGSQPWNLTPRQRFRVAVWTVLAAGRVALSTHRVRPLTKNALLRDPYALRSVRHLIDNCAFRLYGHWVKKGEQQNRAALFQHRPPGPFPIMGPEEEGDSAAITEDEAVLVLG

[9] = molecular target: Casein kinase II subunit alpha (Homo sapiens) (UniProt P68400); experiment: Inhibition of CSNK2A1 (unknown origin) at 10 uM by Ambit Kinomescan binding assay
[10] = molecular target: Mitogen-activated protein kinase kinase kinase 4 (Homo sapiens) (UniProt Q9Y6R4); experiment: Inhibition of MAP3K4 K2 labeling site in human Huh-7 cells at 10 uM by KiNativ Profiling analysis relative to control; format: cell-based
[11] = molecular target: Cyclin-dependent kinase 15 (Homo sapiens) (UniProt Q96Q40); experiment: Inhibition of PFTAIRE2 (unknown origin) at 10 uM by Ambit Kinomescan binding assay relative to control
[12] = molecular target: Mitogen-activated protein kinase 14 (Homo sapiens, UniProt Q16539); experiment: Inhibition of p38 alpha Lys2 labeling site in human A-375 cells at 5 uM by KiNativ Profiling analysis relative to control; format: cell-based
[13] = molecular target: Ribosomal protein S6 kinase alpha-1 (Homo sapiens) (UniProt Q15418); experiment: Inhibition of RSK1 domain1 Lys2 labeling site harbouring DLKPENILLDEEGHIKLTDFGLSK in human A-375 cells at 5 uM by KiNativ Profiling analysis relative to control; format: cell-based
Procedure, shortened: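 Live A375 melanoma cells treated with compound at 5 or 0.5 μM, then lysed. Lysate kinases were labeled with a lysine-reactive ATP or ADP-biotin probe. Inhibition was read as protection of labeling sites from the probe.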

[14] = molecular target: Ribosomal protein S6 kinase alpha-4 (Homo sapiens) (UniProt O75676); experiment: Inhibition of MSK2 domain1 Lys2 labeling site in human A-375 cells at 5 uM by KiNativ Profiling analysis relative to control; format: cell-based
[15] = molecular target: cAMP-dependent protein kinase catalytic subunit PRKX (Homo sapiens) (UniProt P51817); experiment: Inhibition of PRKX (unknown origin) at 1 uM by Ambit Kinomescan binding assay relative to control
[16] = molecular target: Receptor tyrosine-protein kinase erbB-3 (Homo sapiens) (UniProt P21860); experiment: Inhibition of HER3/ErbB3 Lys1 labeling site in human A-375 cells at 0.05 uM by KiNativ Profiling analysis relative to control; format: cell-based
[17] = molecular target: Macrophage colony-stimulating factor 1 receptor (Homo sapiens) (UniProt P07333); experiment: Inhibition of CSF1R (unknown origin) at 1 uM by Ambit Kinomescan binding assay relative to control; values are per cent of control
[18] = molecular target: Ephrin type-A receptor 1 (Homo sapiens) (UniProt P21709); experiment: Inhibition of EPHA1 (unknown origin) at 1 uM by Ambit Kinomescan binding assay relative to control; values are per cent of control
[19] = molecular target: Serine/threonine-protein kinase DCLK3 (Homo sapiens) (UniProt Q9C098); experiment: Inhibition of DCAMKL3 (unknown origin) at 1 uM by Ambit Kinomescan binding assay relative to control; values are per cent of control
[20] = molecular target: Serine/threonine-protein kinase 4 (Homo sapiens) (UniProt Q13043); experiment: Inhibition of MST1 Lys1 labeling site harbouring ETGQIVAIKQVPVESDLQEIIK in human A-375 cells at 5 uM by KiNativ Profiling analysis relative to control
[21] = molecular target: Cyclin-dependent kinase 11A (Homo sapiens) (UniProt Q9UQ88); experiment: Inhibition of CDC2L2 (unknown origin) at 1 uM by Ambit Kinomescan binding assay relative to control; values are per cent of control

Serine/threonine-protein kinase 4 (Homo sapiens), sequence (Q13043 whole entry, looked up): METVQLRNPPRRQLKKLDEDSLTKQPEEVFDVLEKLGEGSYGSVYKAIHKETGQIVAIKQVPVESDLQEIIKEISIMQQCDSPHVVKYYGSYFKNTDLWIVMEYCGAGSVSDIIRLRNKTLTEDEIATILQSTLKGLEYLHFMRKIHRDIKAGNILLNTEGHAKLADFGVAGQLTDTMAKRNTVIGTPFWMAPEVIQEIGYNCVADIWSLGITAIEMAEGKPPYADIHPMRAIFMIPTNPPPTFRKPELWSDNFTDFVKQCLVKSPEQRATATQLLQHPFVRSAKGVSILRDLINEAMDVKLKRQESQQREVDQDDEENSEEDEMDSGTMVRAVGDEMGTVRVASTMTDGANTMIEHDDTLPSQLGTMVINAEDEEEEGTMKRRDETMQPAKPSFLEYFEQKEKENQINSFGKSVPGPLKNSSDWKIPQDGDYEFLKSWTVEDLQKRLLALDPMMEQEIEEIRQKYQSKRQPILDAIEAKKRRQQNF
Casein kinase II subunit alpha (Homo sapiens), sequence (P68400 whole entry, looked up): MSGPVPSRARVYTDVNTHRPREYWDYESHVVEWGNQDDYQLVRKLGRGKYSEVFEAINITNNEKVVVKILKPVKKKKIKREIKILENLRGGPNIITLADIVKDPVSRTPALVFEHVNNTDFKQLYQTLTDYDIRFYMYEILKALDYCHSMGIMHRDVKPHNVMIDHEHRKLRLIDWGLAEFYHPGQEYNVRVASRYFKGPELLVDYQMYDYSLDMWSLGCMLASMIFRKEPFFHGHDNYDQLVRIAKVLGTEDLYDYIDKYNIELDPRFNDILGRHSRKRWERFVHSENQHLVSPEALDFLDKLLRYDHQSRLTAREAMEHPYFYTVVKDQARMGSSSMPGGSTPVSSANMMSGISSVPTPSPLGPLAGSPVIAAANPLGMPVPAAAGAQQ
Mitogen-activated protein kinase kinase kinase 4 (Homo sapiens), sequence (Q9Y6R4 whole entry): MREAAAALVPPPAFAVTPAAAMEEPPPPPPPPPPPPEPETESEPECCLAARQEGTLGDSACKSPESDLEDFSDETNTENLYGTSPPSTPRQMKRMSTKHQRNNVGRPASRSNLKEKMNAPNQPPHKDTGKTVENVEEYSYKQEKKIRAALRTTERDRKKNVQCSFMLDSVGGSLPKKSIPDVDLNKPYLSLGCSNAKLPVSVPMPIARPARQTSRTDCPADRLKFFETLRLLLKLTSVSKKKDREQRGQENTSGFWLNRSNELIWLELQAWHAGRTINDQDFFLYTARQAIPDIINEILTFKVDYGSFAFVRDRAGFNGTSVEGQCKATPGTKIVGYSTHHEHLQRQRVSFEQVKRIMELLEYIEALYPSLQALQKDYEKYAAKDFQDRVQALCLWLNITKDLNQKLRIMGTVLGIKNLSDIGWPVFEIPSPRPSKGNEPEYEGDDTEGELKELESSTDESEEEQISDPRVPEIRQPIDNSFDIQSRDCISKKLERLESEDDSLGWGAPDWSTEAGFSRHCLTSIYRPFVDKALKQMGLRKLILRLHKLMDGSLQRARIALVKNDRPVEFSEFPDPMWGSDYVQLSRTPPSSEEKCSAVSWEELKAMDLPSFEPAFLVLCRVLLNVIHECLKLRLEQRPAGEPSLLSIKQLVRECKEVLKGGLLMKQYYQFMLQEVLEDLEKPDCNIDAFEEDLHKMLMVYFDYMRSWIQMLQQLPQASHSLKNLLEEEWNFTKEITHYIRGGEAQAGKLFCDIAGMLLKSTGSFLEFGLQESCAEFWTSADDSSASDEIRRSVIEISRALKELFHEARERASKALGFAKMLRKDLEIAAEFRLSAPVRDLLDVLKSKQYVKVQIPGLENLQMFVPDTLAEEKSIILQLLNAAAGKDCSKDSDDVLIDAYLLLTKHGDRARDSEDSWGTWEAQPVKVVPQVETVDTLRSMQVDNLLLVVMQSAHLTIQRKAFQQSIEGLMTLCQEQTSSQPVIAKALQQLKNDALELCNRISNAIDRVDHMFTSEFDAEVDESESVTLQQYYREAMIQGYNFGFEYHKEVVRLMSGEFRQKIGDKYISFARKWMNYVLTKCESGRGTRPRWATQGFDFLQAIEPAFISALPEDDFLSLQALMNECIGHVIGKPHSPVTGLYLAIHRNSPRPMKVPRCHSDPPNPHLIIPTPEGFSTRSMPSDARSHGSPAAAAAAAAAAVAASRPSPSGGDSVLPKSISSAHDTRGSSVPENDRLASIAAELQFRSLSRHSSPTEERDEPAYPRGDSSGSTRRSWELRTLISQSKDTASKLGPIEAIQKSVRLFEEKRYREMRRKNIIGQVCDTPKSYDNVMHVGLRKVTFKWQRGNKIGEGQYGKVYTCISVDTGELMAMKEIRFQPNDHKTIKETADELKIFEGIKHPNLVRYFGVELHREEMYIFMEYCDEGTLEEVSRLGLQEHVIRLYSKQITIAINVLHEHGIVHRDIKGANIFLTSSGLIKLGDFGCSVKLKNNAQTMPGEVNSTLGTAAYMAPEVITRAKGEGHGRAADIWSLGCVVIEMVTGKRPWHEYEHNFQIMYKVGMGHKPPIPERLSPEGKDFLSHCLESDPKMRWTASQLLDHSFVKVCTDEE
Ribosomal protein S6 kinase alpha-1 (Homo sapiens), sequence (Q15418 whole entry, the tested form may be a part): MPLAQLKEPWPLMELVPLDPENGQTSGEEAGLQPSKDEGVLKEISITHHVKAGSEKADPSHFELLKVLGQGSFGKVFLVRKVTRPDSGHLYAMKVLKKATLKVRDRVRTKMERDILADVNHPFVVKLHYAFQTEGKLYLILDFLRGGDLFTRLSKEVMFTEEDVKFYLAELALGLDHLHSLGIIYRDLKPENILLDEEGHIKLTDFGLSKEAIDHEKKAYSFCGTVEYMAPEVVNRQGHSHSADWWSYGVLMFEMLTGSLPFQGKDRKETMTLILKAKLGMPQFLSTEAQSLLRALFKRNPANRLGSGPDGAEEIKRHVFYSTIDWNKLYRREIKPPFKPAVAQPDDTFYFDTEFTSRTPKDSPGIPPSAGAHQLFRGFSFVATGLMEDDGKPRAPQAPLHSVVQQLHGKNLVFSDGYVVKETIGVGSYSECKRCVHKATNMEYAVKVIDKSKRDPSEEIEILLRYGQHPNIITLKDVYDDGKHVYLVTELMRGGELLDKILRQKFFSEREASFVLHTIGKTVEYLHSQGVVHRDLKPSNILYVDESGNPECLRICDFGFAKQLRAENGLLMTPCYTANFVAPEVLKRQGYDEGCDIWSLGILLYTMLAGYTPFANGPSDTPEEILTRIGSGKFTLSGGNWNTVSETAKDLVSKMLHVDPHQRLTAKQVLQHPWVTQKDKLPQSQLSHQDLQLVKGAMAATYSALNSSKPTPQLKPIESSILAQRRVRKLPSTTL
Ephrin type-A receptor 1 (Homo sapiens), sequence (P21709 whole entry): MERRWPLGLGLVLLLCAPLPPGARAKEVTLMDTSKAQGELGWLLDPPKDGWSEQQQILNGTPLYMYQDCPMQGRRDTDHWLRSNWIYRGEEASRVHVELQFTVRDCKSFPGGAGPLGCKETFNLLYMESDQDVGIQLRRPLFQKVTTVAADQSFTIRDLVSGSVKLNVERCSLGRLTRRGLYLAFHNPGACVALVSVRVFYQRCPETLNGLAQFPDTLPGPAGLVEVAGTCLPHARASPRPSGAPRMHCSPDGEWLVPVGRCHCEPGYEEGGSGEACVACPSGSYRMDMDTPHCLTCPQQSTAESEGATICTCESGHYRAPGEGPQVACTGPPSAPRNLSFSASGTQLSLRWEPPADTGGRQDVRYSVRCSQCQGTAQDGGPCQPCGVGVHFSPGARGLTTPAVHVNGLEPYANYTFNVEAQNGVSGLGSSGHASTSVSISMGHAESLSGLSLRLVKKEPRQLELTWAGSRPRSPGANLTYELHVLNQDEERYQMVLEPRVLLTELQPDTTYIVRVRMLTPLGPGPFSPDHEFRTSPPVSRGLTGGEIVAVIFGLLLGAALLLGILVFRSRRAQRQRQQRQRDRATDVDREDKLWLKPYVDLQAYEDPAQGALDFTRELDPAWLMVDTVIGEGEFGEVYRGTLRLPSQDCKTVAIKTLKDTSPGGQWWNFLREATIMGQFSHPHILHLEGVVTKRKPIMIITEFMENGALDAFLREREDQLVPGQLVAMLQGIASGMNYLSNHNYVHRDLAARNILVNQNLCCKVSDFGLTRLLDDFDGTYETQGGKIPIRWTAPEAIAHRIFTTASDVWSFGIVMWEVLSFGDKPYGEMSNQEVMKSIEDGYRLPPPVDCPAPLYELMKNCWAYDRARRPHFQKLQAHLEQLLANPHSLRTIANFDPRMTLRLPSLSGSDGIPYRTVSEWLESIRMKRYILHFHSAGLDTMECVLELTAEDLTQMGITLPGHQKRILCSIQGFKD
Mitogen-activated protein kinase 10, sequence (P53779 whole entry): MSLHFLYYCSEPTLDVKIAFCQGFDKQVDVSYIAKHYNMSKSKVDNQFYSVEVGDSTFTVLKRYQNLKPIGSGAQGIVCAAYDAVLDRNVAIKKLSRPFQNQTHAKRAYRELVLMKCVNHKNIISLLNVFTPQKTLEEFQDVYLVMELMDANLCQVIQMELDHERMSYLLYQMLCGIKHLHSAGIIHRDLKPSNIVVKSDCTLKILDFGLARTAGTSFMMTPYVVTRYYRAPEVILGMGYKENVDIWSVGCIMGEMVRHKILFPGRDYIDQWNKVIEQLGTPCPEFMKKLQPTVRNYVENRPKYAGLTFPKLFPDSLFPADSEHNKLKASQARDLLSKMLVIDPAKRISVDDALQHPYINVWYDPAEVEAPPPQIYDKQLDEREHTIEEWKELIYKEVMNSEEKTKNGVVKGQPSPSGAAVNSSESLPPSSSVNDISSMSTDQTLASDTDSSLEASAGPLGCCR
cAMP-dependent protein kinase catalytic subunit PRKX (Homo sapiens), sequence (P51817 whole entry): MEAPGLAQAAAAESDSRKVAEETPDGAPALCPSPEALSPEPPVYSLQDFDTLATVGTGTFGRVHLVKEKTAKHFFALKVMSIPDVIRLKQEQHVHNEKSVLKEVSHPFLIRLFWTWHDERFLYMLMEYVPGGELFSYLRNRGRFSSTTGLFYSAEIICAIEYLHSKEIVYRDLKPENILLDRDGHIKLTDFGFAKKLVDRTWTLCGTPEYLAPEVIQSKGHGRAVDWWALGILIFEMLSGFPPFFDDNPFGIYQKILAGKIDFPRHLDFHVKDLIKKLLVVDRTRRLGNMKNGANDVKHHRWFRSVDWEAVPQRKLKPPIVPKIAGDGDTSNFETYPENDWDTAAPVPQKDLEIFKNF

CNc1cc(Oc2cc(C(=O)Nc3cc(N4CCN(C)CC4)cc(C(F)(F)F)c3)ccc2C)ncn1
inhibition [1]: 14.5% | inhibition [2]: -2.8%

CCN1CCN(Cc2ccc(NC(=O)c3ccc(C)c(Oc4ccnc5[nH]ccc45)c3)cc2C(F)(F)F)CC1
inhibition [3]: inactive | inhibition [4]: 5.8% | percent of control [5]: 0.55% | inhibition at 10 µM [6]: 2.9% | inhibition [7]: inactive | inhibition [8]: inactive | inhibition [9]: inactive | inhibition [10]: 5.2% | inhibition [11]: 6%

CCN1CCN(Cc2ccc(NC(=O)c3ccc(C)c(/C=C/c4cnc5[nH]ccc5c4OC)c3)cc2C(F)(F)F)CC1
inhibition [12]: 52.4% | inhibition [13]: -4.9% | inhibition [14]: 9% | inhibition [15]: 57% | inhibition [16]: 21.3% | residual activity [17]: 0.75% | residual activity [18]: 16% | residual activity [19]: 100% | inhibition [20]: 27.6% | residual activity [21]: 70%
